Columns and labels:
Mus musculus [1] = test: Anticonvulsant activity after intraperitoneal injection into mice by using MES screen test after 0.5 hr; type: functional
Mus musculus [2] = test: Anticonvulsant activity after intraperitoneal injection into mice measured in a maximal electroshock scree (MES) screen; type: functional
Mus musculus [3] = test: Anticonvulsant activity after intraperitoneal injection into mice by using scPTZ screen after 0.5 hr; type: functional
Mus musculus [4] = test: Anticonvulsant activity after intraperitoneal injection into mice by using scPTZ screen test after 4 hr; type: functional
Mus musculus [5] = test: Toxicity after intraperitoneal injection into mice by using toxicity screen test after 0.5 hr; type: organism-based; details: in vivo, ip
In short: (§1)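 Mice injected intraperitoneally at 30, 100 and 300 mg/kg and examined 0.5 and 4 h afterwards. Each entry is the minimum dose giving activity (MES protection, scPTZ protection, or rotorod failure for neurotoxicity) in half or more of the mice. Activity is called absent if nothing occurs at 300 mg/kg.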

Mus musculus [6] = test: Compound was tested for toxicity after intraperitoneal injection into mice by using toxicity screen test after 4 hr; type: organism-based; details: in vivo, ip; in short: as §1
Mus musculus [7] = test: Compound was tested for anticonvulsant activity after intraperitoneal injection into mice by using MES screen test at 1 hr; type: functional; details: ip
In short: (§2)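 Quantitative intraperitoneal mouse testing in the MES, scPTZ or rotorod neurotoxicity screens at the peak time given for each compound (0.25–2 h). ED50 or TD50 reported in mg/kg with 95% CI and slope (SE).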

[8] = Compound was tested for toxicity after intraperitoneal injection into mice by using neurotoxicity screen test after 4 hr; type: organism-based; details: mouse, in vivo, ip; in short: as §1
Rattus norvegicus [9] = test: Compound was tested for anticonvulsant activity after Oral Administration into Rats by using MES screen test after 0.25h,dose 12.5 mg/kg; No activity was demonstarted; type: functional, organism-based; design: dose 12.5 mg/kg
In short: (§3)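 Rats received the compound orally. […] Rats were tested in the MES screen at 0.25, 0.5, 1, 2 and 4 h. Each value is the number of rats protected out of 4. The test followed NINDS procedures.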

Rattus norvegicus [10] = test: Compound was tested for anticonvulsant activity after Oral Administration into Rats by using MES screen test after 4h,dose 12.5 mg/kg; number of rats out of four which were protected; type: functional; in short: as §3
Rattus norvegicus [11] = test: Compound was tested for anticonvulsant activity after Oral Administration into Rats by using MES screen test after 0.5h,dose 12.5 mg/kg; No activity was demonstarted; type: functional, organism-based; design: dose 12.5 mg/kg; in short: as §3
Rattus norvegicus [12] = test: Compound was tested for anticonvulsant activity after Oral Administration into Rats by using MES screen test after 1h,dose 12.5 mg/kg; number of rats out of four which were protected; type: functional; in short: as §3
Rattus norvegicus [13] = test: Compound was tested for anticonvulsant activity after Oral Administration into rat by using MES screen test after 2 hr; type: functional
In short: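 Rats dosed orally, typically at 50 mg/kg first, then mostly 12.5 mg/kg (some compounds at 30 mg/kg), and tested by maximal electroshock. Four rats per compound, scored at 0.25, 0.5, 1, 2 and 4 h as the number of rats protected out of 4.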

[14] = Compound was tested for toxicity after oral administration in rat by using neurotoxicity screen test after 0.25-24 hr; type: organism-based; details: in vivo
In short: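 Rat neurotoxicity after oral dosing, observed at 0.25, 0.5, 1, 2, 4, 6, 8 and 24 h (8 h omitted for one compound).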

Mus musculus [15] = test: Compound was tested for anticonvulsant activity after intraperitoneal injection into mice by using scPTZ screen test after 1 hr; type: functional; details: ip; in short: as §2
Rattus norvegicus [16] = test: Compound was tested for anticonvulsant activity after Oral Administration into Rats by using MES screen test after 2h,dose 12.5 mg/kg; number of rats out of four which were protected; type: functional; in short: as §3
Mus musculus [17] = test: Compound was tested for anticonvulsant activity after intraperitoneal injection into mice by using MES screen test after 2 hr; type: functional; details: ip; in short: as §2
Mus musculus [18] = test: Compound was tested for anticonvulsant activity after intraperitoneal injection into mice by using scPTZ screen test after 2 hr; type: functional; details: ip; in short: as §2
[19] = Compound was tested for toxicity after intraperitoneal injection into mice by using neurotoxicity screen test after 2 hr; type: organism-based; details: mouse, in vivo, ip; in short: as §2
Rattus norvegicus [20] = test: Anticonvulsant activity after oral administration into rats; type: functional; design: concentration or dose not given beside the values
Rattus norvegicus [21] = test: Compound was tested for anticonvulsant activity after Oral Administration into rat by using MES screen test after 6 hr; type: functional
In short: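 Oral dosing in rats, maximal electroshock challenge, with ED50, 95% CI, slope and SE determined at the time listed for each compound (0.25 to 6 h range).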

[22] = Protection index = TD50/ED50 (MES); details: mouse, in vivo; read-out: PI
Mus musculus [23] = test: Compound was tested for anticonvulsant activity after intraperitoneal injection into mice by using MES screen test after 1 hr; type: functional; details: ip; in short: as §2
Mus musculus [24] = test: Compound was tested for anticonvulsant activity after intraperitoneal injection into mice by using scPTZ screen test after 0.5 hr; type: functional; details: ip; in short: as §1
[25] = Compound was tested for toxicity after intraperitoneal injection into mice by using neurotoxicity screen test after 1 hr; type: organism-based; details: mouse, in vivo, ip; in short: as §2
Rattus norvegicus [26] = test: Compound was tested for anticonvulsant activity after Oral Administration into Rats by using MES screen test after 0.25h,dose 12.5 mg/kg; number of rats out of four which were protected; type: functional; in short: as §3
[27] = Protection index = TD50/ED50 (scPTZ ); type: ADME; details: read-out: PI
In short: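 Protection index calculated as TD50/ED50 from mouse intraperitoneal scPTZ ED50 and rotorod TD50 values, each taken at its own peak time.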

Mus musculus [28] = test: Anticonvulsant activity after intraperitoneal injection into mice by using MES screen test after 0.25 hr; type: functional
Mus musculus [29] = test: Compound was tested for anticonvulsant activity after intraperitoneal injection into mice by using scPTZ screen test after 0.25 hr; type: functional; details: ip; in short: as §2
[30] = Compound was tested for toxicity after intraperitoneal injection into mice by using neurotoxicity screen test after 0.25 hr; details: mouse, in vivo, ip
[31] = Compound was tested for toxicity after oral administration in rat by using neurotoxicity screen test after 0.5 hr; details: in vivo
Mus musculus [32] = test: Compound was tested for anticonvulsant activity after intraperitoneal injection into mice by using MES screen test after 0.5 hr; type: functional; details: ip; in short: as §1
[33] = Compound was tested for […] after intraperitoneal injection into mice by using neurotoxicity screen test after 2 hr; type: organism-based; details: mouse, in vivo, ip; in short: as §2
Rattus norvegicus [34] = test: Compound was tested for anticonvulsant activity after Oral Administration into Rats by using MES screen test after 4h,dose 50 mg/kg; number of rats out of four which were protected; type: functional; in short: as §3
Rattus norvegicus [35] = test: Compound was tested for anticonvulsant activity after Oral Administration into Rats by using MES screen test after 2h,dose 50 mg/kg; number of rats out of four which were protected; type: functional; in short: as §3
Rattus norvegicus [36] = test: Compound was tested for anticonvulsant activity after Oral Administration into Rats by using MES screen test after 0.25h,dose 50 mg/kg; No activity was demonstarted; type: functional, organism-based; design: dose 50 mg/kg; in short: as §3
Rattus norvegicus [37] = test: Compound was tested for anticonvulsant activity after Oral Administration into Rats by using MES screen test after 0.5h,dose 50 mg/kg; number of rats out of four which were protected; type: functional; in short: as §3
Rattus norvegicus [38] = test: Compound was tested for anticonvulsant activity after Oral Administration into Rats by using MES screen test after 1h,dose 50 mg/kg; number of rats out of four which were protected; number of rats out of four which were protected; type: functional; in short: as §3
Mus musculus [39] = test: Compound was tested for toxicity after intraperitoneal injection into mice using toxicity screen test; details: in vivo, ip

| Compound | Dose (Mus musculus [1]) [mg/kg] | Dose (Mus musculus [2]) [mg/kg] | Dose (Mus musculus [3]) [mg/kg] | Dose (Mus musculus [4]) [mg/kg] | Dose (Mus musculus [5]) [mg/kg] | Dose (Mus musculus [6]) [mg/kg] | Activity (Rattus norvegicus [9]) | Activity (Rattus norvegicus [10]) | Activity (Rattus norvegicus [12]) | Activity (Rattus norvegicus [16]) | Activity (Rattus norvegicus [20]) | selectivity ratio [22] | ED50 (Mus musculus [24]) [mg/kg] | further results |
| --- | --- | --- | --- | --- | --- | --- | --- | --- | --- | --- | --- | --- | --- | --- |
| Cc1ccc(Sc2ccc(/C=N/NC(N)=O)cc2)cc1 | 30 | 30 | 100 | 100 | 300 | 100 | No activity | 4 | 4 | 4 | – | – | – | ED50 (Mus musculus [7]): 9.46 mg/kg; TD50 at 4 h [8]: 197 mg/kg; Activity (Rattus norvegicus [11]): No activity; ED50 (Rattus norvegicus [13]): 3.65 mg/kg; TD50 [14]: > 500 mg/kg; ED50 (Mus musculus [15]): > 300 mg/kg |
| CCc1ccc(Oc2ccc(/C=N/NC(N)=O)cc2)cc1 | 30 | 30 | 300 | – | 300 | 100 | No activity | 4 | 4 | 4 | 2 | 3.32 | – | ED50 (Mus musculus [17]): 10.3 mg/kg; ED50 (Mus musculus [18]): > 100 mg/kg; TD50 at 2 h [19]: 34 mg/kg; ED50 (Rattus norvegicus [21]): 6.48 mg/kg |
| C/C(=N/NC(N)=O)c1ccc(Sc2ccc(Br)cc2)cc1 | 100 | 30 | 300 | – | – | 300 | – | 4 | 4 | 4 | 3 | 11.3 | 41.9 | ED50 (Mus musculus [23]): 3.82 mg/kg; TD50 at 1 h [25]: 43.2 mg/kg; Activity (Rattus norvegicus [26]): 1; selectivity ratio [27]: 1.03 |
| CCCC(CCC)C(=O)O [VALPROIC ACID] | – | – | 300 | – | – | – | – | – | – | – | – | – | – | ED50 (Mus musculus [28]): 287 mg/kg; ED50 (Mus musculus [29]): 209 mg/kg; TD50 at 0.25 h [30]: 483 mg/kg; TD50 at 0.5 h [31]: 859 mg/kg |
| NC(=O)N/N=C\c1ccc(Oc2cccc(Cl)c2)cc1 | 30 | 100 | 30 | 300 | – | 100 | – | – | – | – | – | – | 41.2 | ED50 (Mus musculus [32]): 27.7 mg/kg; TD50 at 2 h [33]: 64.5 mg/kg; Activity (Rattus norvegicus [34]): 4; Activity (Rattus norvegicus [35]): 4; Activity (Rattus norvegicus [36]): No activity; Activity (Rattus norvegicus [37]): 4; Activity (Rattus norvegicus [38]): 4; Dose (Mus musculus [39]): 300 mg/kg |

From ChEMBL document CHEMBL1129428 (J Med Chem, 1996)
